ChEMBL document CHEMBL3525963, “Tissue distribution and elimination of [14C]apixaban in rats” (Drug Metab Dispos, 2011)

Experiments:
Rattus norvegicus [1] = experiment: Biodistribution in male Sprague-Dawley rat kidney cortex at 5 mg/kg, po administered as single dose measured after 8 hrs; format: ADME, organism-based; design: dose 5 mg/kg, dosed compound name [14C]-apixaban, route oral; settings: in vivo
Adrenal gland [2] = experiment: Biodistribution in male Sprague-Dawley rat adrenal gland at 5 mg/kg, po administered as single dose measured after 24 hrs; format: ADME, organism-based; design: dose 5 mg/kg, dosed compound name [14C]-apixaban, route oral; settings: in vivo
Summary of the method: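 Fasted male SD rats (225-252 g) each received one oral gavage dose of [14C]apixaban, 5 mg/kg (100 μCi/kg), in 0.5% Tween 80/Labrafil vehicle. One rat was killed per time point, from 0.5 to 168 h. Frozen carcasses were cut into 40 µm sagittal whole-body sections and read by QWBA phosphor imaging against [14C]glucose calibrants. Results are in µg apixaban eq/g; BLQ <0.037 µg eq/g.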

Thymus = experiment: Biodistribution in female Sprague-Dawley rat thymus at 5 mg/kg, po administered as single dose measured after 24 hrs; format: ADME, organism-based; design: dose 5 mg/kg, dosed compound name [14C]-apixaban, route oral; settings: in vivo
Summary of the method: (§1)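 Quantitative whole-body autoradiography was run after a single 5 mg/kg (100 μCi/kg) oral gavage to fasted female or pregnant SD rats, one rat per time point. Carcasses were frozen in hexane/dry ice, and 40 µm sagittal sections were dried at −20°C for at least 48 h. Sections were exposed to a phosphor plate alongside [14C]glucose standards (0.001–6.5 µCi/g). Results are µg eq/g, with LLOQ 0.037 µg eq/g.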

Muscle tissue [3] = experiment: Biodistribution in female Sprague-Dawley rat muscle at 5 mg/kg, po administered as single dose measured after 24 hrs; format: ADME, organism-based; design: dose 5 mg/kg, dosed compound name [14C]-apixaban, route oral; settings: in vivo; summary of the method: as §1
Harderian gland = experiment: Biodistribution in female Sprague-Dawley rat harderian gland at 5 mg/kg, po administered as single dose measured after 8 hrs; format: ADME, organism-based; design: dose 5 mg/kg, dosed compound name [14C]-apixaban, route oral; settings: in vivo
Summary of the method: (§2)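 [¹⁴C]Apixaban given by oral gavage at 5 mg/kg (100 μCi/kg) in 0.5% Tween 80 in Labrafil (1.0 mg/mL dosing solution) to rats fasted overnight through 4 h post-dose. One rat per time point; carcass frozen in hexane/dry ice. Quantitative whole-body autoradiography used 40 µm sagittal sections and a phosphor imaging plate calibrated with [¹⁴C]glucose standards (0.001–6.5 μCi/g). Read-out in µg eq apixaban/g; LLOQ 0.037 μg eq/g.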

Adrenal gland [4] = experiment: Biodistribution in female Sprague-Dawley rat adrenal gland at 5 mg/kg, po administered as single dose measured after 1 hr; format: ADME, organism-based; design: dose 5 mg/kg, dosed compound name [14C]-apixaban, route oral; settings: in vivo; summary of the method: as §2
Muscle tissue [5] = experiment: Biodistribution in male Sprague-Dawley rat muscle at 5 mg/kg, po administered as single dose measured after 24 hrs; format: ADME, organism-based; design: dose 5 mg/kg, dosed compound name [14C]-apixaban, route oral; settings: in vivo
Summary of the method: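 [14C]apixaban (1.0 mg/mL, 20 μCi/mL) in 0.5% Tween 80 in Labrafil, given by oral gavage at 100 μCi/kg to male rats (225-252 g) fasted overnight through 4 h post-dose. One rat per time point. Carcasses frozen in hexane/dry ice and cut into 40 µm sagittal sections. QWBA read on phosphor plates against [14C]glucose standards, reported as µg eq/g. LLOQ 0.037 µg eq/g.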

Rattus norvegicus [6] = experiment: Biodistribution in male Sprague-Dawley rat bone marrow at 5 mg/kg, po administered as single dose measured after 4 hrs; format: ADME, organism-based; design: dose 5 mg/kg, dosed compound name [14C]-apixaban, route oral; settings: in vivo
Summary of the method: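 Fasted male rats, 225-252 g, received [14C]apixaban by single oral gavage at 100 μCi/kg in 0.5% Tween 80/Labrafil. One rat was killed per time point and the carcass frozen. Tissue radioactivity was quantified by QWBA (40 µm sagittal sections, phosphor plate, [14C]glucose calibration) as µg eq apixaban/g, with LLOQ 0.037 μg eq/g.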

Rattus norvegicus [7] = experiment: Biodistribution in male Sprague-Dawley rat pituitary gland at 5 mg/kg, po administered as single dose measured after 4 hrs; format: ADME, organism-based; design: dose 5 mg/kg, dosed compound name [14C]-apixaban, route oral; settings: in vivo
Lung = experiment: Biodistribution in pregnant Sprague-Dawley rat lung at 5 mg/kg, po administered as single dose measured after 24 hrs; format: ADME, organism-based; design: dose 5 mg/kg, dosed compound name [14C]-apixaban, route oral; settings: in vivo
Rattus norvegicus [8] = experiment: Biodistribution in female Sprague-Dawley rat bone marrow at 5 mg/kg, po administered as single dose measured after 0.5 hrs; format: ADME, organism-based; design: dose 5 mg/kg, dosed compound name [14C]-apixaban, route oral; settings: in vivo
Summary of the method: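 [14C]apixaban (20 μCi/mL in dosing solution) in 0.5% Tween 80 in Labrafil given by oral gavage to fasted female rats, 206-213 g, at 100 μCi/kg. One rat per time point was euthanized and snap-frozen. Sagittal 40 µm whole-body sections were read by QWBA phosphor imaging against [14C]glucose standards. Results are in µg eq apixaban/g, with LLOQ 0.037 μg eq/g.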

Blood = experiment: Biodistribution in female Sprague-Dawley rat blood at 5 mg/kg, po administered as single dose measured after 0.5 hrs; format: ADME, organism-based; design: dose 5 mg/kg, dosed compound name [14C]-apixaban, route oral; settings: in vivo; summary of the method: as §2
[9] = Drug level in lactating Sprague-Dawley rat milk at 5 mg/kg, po administered as single dose after 1 hr; format: ADME, organism-based; design: dose 5 mg/kg, dosed compound name [14C]-apixaban, route oral; settings: in vivo
Rattus norvegicus [10] = experiment: Biodistribution in fetal kidney of pregnant Sprague-Dawley rat at 5 mg/kg, po administered as single dose measured after 24 hrs; format: ADME, organism-based; design: dose 5 mg/kg, dosed compound name [14C]-apixaban, route oral; settings: in vivo; summary of the method: as §1
Spleen = experiment: Biodistribution in pregnant Sprague-Dawley rat spleen at 5 mg/kg, po administered as single dose measured after 48 hrs; format: ADME, organism-based; design: dose 5 mg/kg, dosed compound name [14C]-apixaban, route oral; settings: in vivo
Summary of the method: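 Pregnant SD rats (270-319 g) were fasted overnight and given one oral gavage of 5 mg/kg (100 μCi/kg) in 0.5% Tween 80 in Labrafil. One rat was euthanized per time point (0.5, 1, 4, 8, 24, 48 h) and the carcass frozen. 40 µm sagittal sections were phosphor-imaged against [14C]glucose standards and results reported as µg eq/g; LLOQ 0.037 µg eq/g.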

Muscle tissue [11] = experiment: Biodistribution in female Sprague-Dawley rat muscle at 5 mg/kg, po administered as single dose measured after 72 hrs; format: ADME, organism-based; design: dose 5 mg/kg, dosed compound name [14C]-apixaban, route oral; settings: in vivo; summary of the method: as §1
Rattus norvegicus [12] = experiment: Biodistribution in female Sprague-Dawley rat pituitary gland at 5 mg/kg, po administered as single dose measured after 72 hrs; format: ADME, organism-based; design: dose 5 mg/kg, dosed compound name [14C]-apixaban, route oral; settings: in vivo; summary of the method: as §1
Rattus norvegicus [13] = experiment: Biodistribution in pregnant Sprague-Dawley rat salivary gland at 5 mg/kg, po administered as single dose measured after 4 hrs; format: ADME, organism-based; design: dose 5 mg/kg, dosed compound name [14C]-apixaban, route oral; settings: in vivo
Brain = experiment: Biodistribution in female Sprague-Dawley rat brain at 5 mg/kg, po administered as single dose measured after 1 hr; format: ADME, organism-based; design: dose 5 mg/kg, dosed compound name [14C]-apixaban, route oral; settings: in vivo
Summary of the method: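 [14C]Apixaban (1.0 mg/mL, 20 μCi/mL in 0.5% Tween 80 in Labrafil) given as a single oral gavage of 5 mg/kg (100 μCi/kg) to fasted female SD rats, one rat per time point. Carcasses were frozen in hexane/dry ice and cut into 40 µm sagittal sections for QWBA against [14C]glucose standards. Brain radioactivity is reported as µg eq/g, with LLOQ 0.037 µg eq/g.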

Rattus norvegicus [14] = experiment: Biodistribution in pregnant Sprague-Dawley rat bone marrow at 5 mg/kg, po administered as single dose measured after 0.5 hrs; format: ADME, organism-based; design: dose 5 mg/kg, dosed compound name [14C]-apixaban, route oral; settings: in vivo
Rattus norvegicus [15] = experiment: Biodistribution in pregnant Sprague-Dawley rat kidney cortex at 5 mg/kg, po administered as single dose measured after 1 hr; format: ADME, organism-based; design: dose 5 mg/kg, dosed compound name [14C]-apixaban, route oral; settings: in vivo
Rattus norvegicus [16] = experiment: Biodistribution in fetal brain of pregnant Sprague-Dawley rat at 5 mg/kg, po administered as single dose measured after 1 hr; format: ADME, organism-based; design: dose 5 mg/kg, dosed compound name [14C]-apixaban, route oral; settings: in vivo
Summary of the method: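 Pregnant SD rats received a single oral gavage of [14C]apixaban at 5 mg/kg (100 μCi/kg; 1.0 mg/mL, 20 μCi/mL in 0.5% Tween 80/Labrafil) after fasting, one dam per time point. Frozen carcasses were cut into 40 µm sagittal sections and read by phosphor-imaging QWBA against [14C]glucose standards. Fetal tissue radioactivity is reported as µg eq/g, with LLOQ 0.037 µg eq/g.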

[17] = Drug excretion in Sprague-Dawley rat urine assessed as apixaban level at 30 mg/kg, po by HPLC method; settings: read-out: Compound recovery

Radiolabel recovery (Rattus norvegicus [1]): 0.88 ugequiv/g
Radiolabel recovery (Thymus): Not detected assumed BLQ
Radiolabel recovery (Muscle tissue [3]): Not detected assumed BLQ
Radiolabel recovery (Harderian gland): 0.22 ugequiv/g
Radiolabel recovery (Adrenal gland [4]): 1.1 ugequiv/g
Radiolabel recovery (Muscle tissue [5]): < 0.037 ugequiv/g
Radiolabel recovery (Rattus norvegicus [6]): 0.32 ugequiv/g
Radiolabel recovery (Rattus norvegicus [7]): 0.37 ugequiv/g
Radiolabel recovery (Lung): < 0.037 ugequiv/g
Radiolabel recovery (Rattus norvegicus [8]): 0.29 ugequiv/g
Radiolabel recovery (Blood): 0.4 ugequiv/g
Radiolabel recovery [9]: 4.56 µg/mL
Radiolabel recovery (Spleen): Not detected assumed BLQ
Radiolabel recovery (Muscle tissue [11]): Not detected assumed BLQ
Radiolabel recovery (Rattus norvegicus [12]): Not detected assumed BLQ
Radiolabel recovery (Rattus norvegicus [13]): 1.03 ugequiv/g
Radiolabel recovery (Brain): < 0.037 ugequiv/g
Radiolabel recovery (Rattus norvegicus [14]): 0.5 ugequiv/g
Radiolabel recovery (Rattus norvegicus [15]): 2.03 ugequiv/g
Radiolabel recovery (Rattus norvegicus [16]): 0.05 ugequiv/g
dose excreted [17]: 93%
SMILES: COc1ccc(-n2nc(C(N)=O)c3c2C(=O)N(c2ccc(N4CCCC[14C]4=O)cc2)CC3)cc1
Radiolabel recovery (Adrenal gland [2]): Not sampled as not visualised in autoradiograph
Radiolabel recovery (Rattus norvegicus [10]): Not sampled as not visualised in autoradiograph
